# Shown are actives, neighbours in structure and some others; about 9.2% of the full set was active somewhere.
# HCT116 PTEN-null = growth suppression of PTEN-null HCT116, primary screen, cell-based, CellTiter-Glo. HCT116 PTEN-null viability, 60 h; active compounds read low. viability, % at 10 µM. hit rate 1.2% among 140,000;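 active = viability at or below a set limit, 4 SD under the median of all tested compounds, cut at about 3.7% in these data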;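 note: PTEN knockout HCT116 line with beta catenin targeted HCT116 as companion control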
# Lmaj promast = Leishmania major promastigote growth inhibition, primary screen; Leishmania major promastigotes, resazurin fluorescence viability; inhibition, % at 10 µM; hit rate 9% among 200,000; AID 1063, 2008; in the data active = inhibition above about 50%;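 note: promastigotes grown with compound for 44 hours at 28 °C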
# HCT116 bCat-KO = primary screen for growth suppressors in beta-catenin knockout HCT116 cells (colon tumor, human). HCT116 beta-catenin knockout viability, CellTiter-Glo, 60 h; active compounds read low. viability, % at 10 µM. hit rate 1.5% among 140,000. AID 818, 2007;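 active = viability at or under a set limit, the compound median less 4 SD, cut at about 6% in these data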;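 note: 0% = Hyamine 1622 control at 20 µM and 100% = untreated cell control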
# Autophagy mod = autophagy modulators in MEF cells, primary screen, imaging, high-content, MEF GFP-LC3 | MEF GFP-LC3 puncta imaging; test concentration mostly 10 µM | calls only at 10 µM (by protocol) | hit rate 0.98% among 190,000 | AID 463193, 2010;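 active = percentage of spot-positive cells more than 3 SD above its plate mean, without a fluorescence outlier flag or 80% toxicity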;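 note: spot-positive cell cutoff set from DMSO-treated cells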
# Dynein cargo inh = inhibitors of GR-EGFP nuclear translocation, primary screen, dynein cargo transport inhibitor project, imaging, high-content, 3617.4 mouse cells; test concentration mostly 20 µM; stimulated with dexamethasone, 1 µM; active compounds read low; AID 1381, 2008; z-score, hits read low; hit rate 0.47% among 220,000;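 active = plate z-score of nuclear minus cytoplasmic receptor signal below a set negative limit, without overly bright fluorescence or cell loss, cut at about -3.5 in these data, passing the limit was not always enough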;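 note: z-score of nuclear minus cytoplasmic ring GR-EGFP intensity difference per well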
#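 medium = tetracycline-free induction medium containing charcoal-stripped FBS | probe or stimulus = dexamethasone, 1.0 µM final | timing = 48 h induction, then 1 h compound, then 30 min agonist, 37 °C | detection = automated 10x imaging of fixed Hoechst-stained cells | read-out basis = nuclear versus cytoplasmic GR-EGFP signal, averaged per well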
# Starred values were filed as active, the others as inactive; i = inactive; · = no result shown; + = active, no number.
SMILES,HCT116 PTEN-null,Lmaj promast,HCT116 bCat-KO,Autophagy mod,Dynein cargo inh
CCN(c1ccccc1)S(=O)(=O)c1ccc(Oc2ccc(-n3ccnc3)cc2)nc1,52,76*,55,i,-0.73
CCN(CC)S(=O)(=O)c1ccc2oc(C(=O)N3CCCCCC3)c(C)c2c1,27,6,24,i,-0.81
CCOC(=O)c1cnc(-n2nc(C)cc2C)nc1NNc1nc(-c2ccccc2)cc(-c2ccccc2)n1,4,100*,4.5*,i,-0.67
CC(C)(C)c1cc(N)n2nc(C(C)(C)C)cc2n1,·,66*,·,i,1.1
Fc1ccc(-c2noc(C3CCN(Cc4cccnc4)CC3)n2)cc1,49,94*,43,i,-1.2
CC(C)c1ccc(Nc2nnc(SCC(=O)Nc3ncc(S(=O)(=O)c4ccc([N+](=O)[O-])cc4)s3)s2)cc1,·,-3,·,i,0.69
COc1cc(CN2CCN(c3cccc(C)c3C)CC2)cc([N+](=O)[O-])c1O,·,71*,·,i,1.4
CCOC(=O)C1(Cc2ccccc2C(F)(F)F)CCN(C2CCN(C(C)C)CC2)CC1,·,99*,·,i,0.023
O=C(NCCc1c[nH]c2ccccc12)/C(=C\c1cccnc1)NC(=O)c1ccccc1Br,·,·,·,·,-0.45
Cc1cc(C)nc(NNC2=CC(=[N+]3CCCC3)CCC2)n1,·,-9,·,i,-0.97
COc1cc(OC)cc(C(=O)NCC(=O)OCC(=O)c2ccc3c(c2)-c2ccccc2C3)c1,99,-9,92,i,-0.5
Cc1cc(NC(=O)c2ccc(S(=O)(=O)N3CCCC3)cc2)nc2c1c(=O)oc1ccccc12,62,16,40,+,0.24
CCN(CC)S(=O)(=O)c1cccc(NC(=O)c2ccc(Sc3nncn3C)c([N+](=O)[O-])c2)c1,·,-8,·,i,0.65
O=C(c1ccccc1)C(C(=O)N1CCc2ccccc2C1)n1ccccc1=O (stereo not drawn),90,73*,86,i,-0.44
COC(=O)c1ccccc1NC(=O)Cn1cc2c(n1)CCC(C)C2 (stereo not drawn),72,-9,69,i,0.61
COc1ccccc1N(C(=O)c1ccncc1)c1nc(-c2ccc([N+](=O)[O-])cc2)cs1,51,99*,59,i,0.39
Cc1ccc2nc(-c3ccco3)c(Nc3ccccc3)n2c1,95,4,90,i,0.91
Cc1ccc(C)c(OCCCN2CCCC2)c1,86,98*,96,i,0.14
CCN(CC)CCNC(=O)COc1ccc(Cl)cc1Cl,113,75*,100,i,-0.14
Cc1c2c(n3c(nc4ccccc43)c1C#N)N(CCN1CCOCC1)CC2,·,5,·,i,-1.1
COc1ccc2c(c1)N(C)/C(=C1/SC(=NCc3ccccc3)N(c3ccccc3)C1=O)S2,81,-8,62,+,-0.13
Cc1cccc(NC(=O)c2ccc([N+](=O)[O-])o2)n1,2.5*,96*,3.3*,i,-0.98
O=C(N/N=C/c1ccc(-c2ccccc2[N+](=O)[O-])o1)[C@H]1C[C@@H]1c1ccccc1,83,90*,93,i,-0.6
N#Cc1nc(Cl)c(Cl)c(NN)c1Cl,·,·,·,·,-0.45
O=C(CCC1CCCCC1)N1CCN(Cc2ccc3c(c2)OCO3)CC1,84,96*,92,i,0.96
SMILES,HCT116 PTEN-null,Lmaj promast,HCT116 bCat-KO,Autophagy mod,Dynein cargo inh
COc1ccc(CNCC(O)COc2cccc3c2OC(C)(C)C3)cc1 (stereo not drawn),·,86*,·,i,-0.34
CCOc1ccccc1Nc1nc(-c2sc(NC(=O)c3ccccc3)nc2C)cs1,74,100*,86,i,1.9
CCS(=O)(=O)N1CCN(Cc2ccccc2OC)CC1,103,60*,87,i,-0.73
CCN(C(=S)NC(=O)CCc1ccccc1)c1ccccc1,95,1,96,i,0.49
COc1ccc(-c2noc(CSc3nc4sc(C)c(C)c4c(=O)n3-c3ccccc3)n2)cc1OC,59,4,65,i,0.97
CC1CCCCN1CCCNC(=O)c1cc(Br)c(Br)[nH]1 (stereo not drawn),·,93*,·,i,-0.76
O=C(NCc1ccco1)C1CCCCC1,·,-6,·,i,-0.35
